This is an account of results in ChEMBL document CHEMBL4145481, “Synthesis and biological evaluation of novel bavachinin analogs as anticancer agents” (Eur J Med Chem, 2018).

What all share (format): functional
For assay [1], the system named is A549. As to the kind of experiment: Cytotoxicity against human A549 cells assessed as growth inhibition at 50 uM after 48 hrs by SRB assay relative to control. The following applies: A549, 48 h, read-out: GI. The method, boiled down:
(§1)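 SRB growth-inhibition run in RPMI-1640/10% FBS at 37°C, 5% CO₂. Cell lines were seeded (PC-3 7000, MCF-7 8000, A549 7500, HCT-116 7000/well) and attached 24 h. The treatment series included 50 μM, with 48 h exposure. Cells were cold-TCA fixed and stained with 0.4% SRB. Dye was solubilized in 10 mM Tris pH 10.4 and read at 540 nm against untreated control.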
Background: The SRB assay estimates cell density from bound dye.

The subject of assay [2] is PC-3. As to the kind of experiment: Cytotoxicity against human PC3 cells assessed as growth inhibition at 50 uM after 48 hrs by SRB assay relative to control. To be noted: PC-3, 48 h, read-out: GI. In short, it runs like this: as §1
In assay [3] the test system is HCT-116. As to the kind of experiment: Cytotoxicity against human HCT116 cells assessed as growth inhibition at 50 uM after 48 hrs by SRB assay relative to control. The following applies: HCT-116, 48 h, read-out: GI. In short, it runs like this: as §1
The test system of assay [4] is MCF7. As to the kind of experiment: Cytotoxicity against human MCF7 cells assessed as growth inhibition at 50 uM after 48 hrs by SRB assay relative to control. The following applies: MCF7, 48 h, read-out: GI. In short, it runs like this: as §1

For the compound `COc1cc2c(cc1CC=C(C)C)C(=O)C[C@@H](c1ccc(Oc3ccccc3)cc1)O2`, the inhibition of growth at 50 µM in assay [1] was determined as 46%; in assay [2] it was 53%; in assay [3] it was 76%; in assay [4] it was 69%.
For `COc1ccc([C@@H]2C/C(=N/OCc3cn(-c4cc(OC)c(OC)c(OC)c4)nn3)c3cc(CC=C(C)C)c(OC)cc3O2)cc1`, in that order: 28%, 36%, 29% and 45%.
For `COc1ccc([C@@H]2C/C(=N/OCc3cn(-c4ccc(C(=O)c5ccccc5)cc4)nn3)c3cc(CC=C(C)C)c(OC)cc3O2)cc1` the same measures were 34%, 40%, 52% and 41%.
Take `COc1cc2c(cc1CC=C(C)C)C(=O)C[C@@H](c1ccc(Oc3ccc(Br)cc3)cc1)O2`: the inhibition of growth at 50 µM in assay [1] stood at 72%; in assay [2], 55%; in assay [3], 76%; in assay [4], 68%.
In the case of `COc1cc2c(cc1CC=C(C)C)C(=O)C[C@@H](c1ccc(Oc3ccc(F)cc3)cc1)O2`, the inhibition of growth at 50 µM came to 27% in assay [1], 19% in assay [2], 29% in assay [3] and 37% in assay [4].
Consider `COc1ccc([C@@H]2C/C(=N/OCc3cn(-c4ccc(O)cc4)nn3)c3cc(CC=C(C)C)c(OC)cc3O2)cc1`, for which the inhibition of growth at 50 µM in assay [1] stood at 52%; in assay [2], 64%; in assay [3], 65%; in assay [4], 63%.
Consider `C#CCOc1ccc([C@@H]2CC(=O)c3cc(CC=C(C)C)c(OC)cc3O2)cc1`, for which the inhibition of growth at 50 µM in assay [1] came to 53%; in assay [2], 52%; in assay [3] it was 75%; in assay [4], 68%.
For `COc1ccc([C@@H]2C/C(=N/OCc3cn(-c4ccc(Cl)cc4C)nn3)c3cc(CC=C(C)C)c(OC)cc3O2)cc1`, in that order: 35%, 49%, 20% and 37%.
On to `COc1cc2c(cc1CC=C(C)C)[C@H](O)C[C@@H](c1ccc(O)cc1)O2`, for which the inhibition of growth at 50 µM in assay [1] was 48%; in assay [2], 13%; in assay [3] it was 37%; in assay [4], 49%.
For `COc1ccc([C@@H]2C/C(=N/OCc3cn(-c4ccc(NC(=O)c5ccccc5)cc4)nn3)c3cc(CC=C(C)C)c(OC)cc3O2)cc1` the same measures were 31%, 22%, 8% and 4%.
For `COc1ccc([C@@H]2C/C(=N/OCc3cn(-c4ccc(C#N)cc4)nn3)c3cc(CC=C(C)C)c(OC)cc3O2)cc1` the same measures were 42%, 50%, 50% and 40%.
For `COc1cc(O)c(C(=O)/C=C/c2ccc(O)cc2)cc1CC=C(C)C`, in that order: 68%, 44%, 63% and 73%.
As for `C#CCO/N=C1/C[C@@H](c2ccc(OC)cc2)Oc2cc(OC)c(CC=C(C)C)cc21`, the inhibition of growth at 50 µM was found to be 64% in assay [1], 41% in assay [2], 65% in assay [3] and 61% in assay [4].
For `COc1ccc([C@@H]2C/C(=N/OCc3cn(-c4cccc(CO)c4)nn3)c3cc(CC=C(C)C)c(OC)cc3O2)cc1`, the inhibition of growth at 50 µM in assay [1] is 43%; in assay [2], 34%; in assay [3], 27%; in assay [4], 42%.
For `COc1ccc([C@@H]2C/C(=N/O)c3cc(CC=C(C)C)c(OC)cc3O2)cc1` the same measures were 66%, 45%, 47% and 63%.
For `COc1ccc([C@@H]2C/C(=N/OCc3cn(-c4ccc(NC(C)=O)cc4)nn3)c3cc(CC=C(C)C)c(OC)cc3O2)cc1`, the inhibition of growth at 50 µM in assay [1] stood at 19%; in assay [2] it was 2%; in assay [3] it was 6%; in assay [4] it was 0%.
For `COc1ccc([C@@H]2CC(=O)c3cc(CC=C(C)C)c(OC)cc3O2)cc1`, in that order: 45%, 58%, 68% and 65%.
For `CCCCOc1ccc([C@@H]2CC(=O)c3cc(CC=C(C)C)c(OC)cc3O2)cc1`, in that order: 37%, 48%, 60% and 57%.
For `CCCOc1ccc([C@@H]2CC(=O)c3cc(CC=C(C)C)c(OC)cc3O2)cc1`, in that order: 43%, 54%, 63% and 60%.
`COc1ccc([C@@H]2C/C(=N/OCc3cn(-c4cccnc4Cl)nn3)c3cc(CC=C(C)C)c(OC)cc3O2)cc1`: the inhibition of growth at 50 µM in assay [1] is 58%; in assay [2] it was 44%; in assay [3], 47%; in assay [4], 35%.
For `CCOc1ccc([C@@H]2CC(=O)c3cc(CC=C(C)C)c(OC)cc3O2)cc1`, in that order: 37%, 60%, 65% and 57%.
For `COc1cc2c(cc1CC=C(C)C)C(=O)C[C@@H](c1ccc(Oc3cccc([N+](=O)[O-])c3)cc1)O2`, the inhibition of growth at 50 µM was found to be 37% in assay [1], 21% in assay [2], 46% in assay [3] and 53% in assay [4].
